Reference: ChEMBL document CHEMBL1821676, “Click to a focused library of benzyl 6-triazolo(hydroxy)benzoic glucosides: novel construction of PTP1B inhibitors on a sugar scaffold” (Eur J Med Chem, 2011)

Molecular target: T1, Tyrosine-protein phosphatase non-receptor type 1 (Homo sapiens, UniProt P18031)
T1 sequence (P18031 whole entry): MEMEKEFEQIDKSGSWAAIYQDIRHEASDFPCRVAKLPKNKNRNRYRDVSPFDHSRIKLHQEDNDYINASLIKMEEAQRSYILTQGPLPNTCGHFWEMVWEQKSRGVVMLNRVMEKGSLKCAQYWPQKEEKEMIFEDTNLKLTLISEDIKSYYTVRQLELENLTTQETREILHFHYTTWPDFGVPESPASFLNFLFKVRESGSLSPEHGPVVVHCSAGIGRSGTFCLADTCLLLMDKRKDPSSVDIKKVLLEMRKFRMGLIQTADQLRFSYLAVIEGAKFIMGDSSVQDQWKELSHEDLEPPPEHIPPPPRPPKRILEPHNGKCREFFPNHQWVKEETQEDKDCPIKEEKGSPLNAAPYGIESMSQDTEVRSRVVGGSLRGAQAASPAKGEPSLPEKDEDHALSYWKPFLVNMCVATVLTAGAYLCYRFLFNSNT
Assay: Inhibition of human recombinant PTP1B expressed in CHO cells assessed as p-nitorphenol production after 2 mins by microplate reader
Assay type: cell-based
Method in brief: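 Recombinant human PTP1B catalytic domain (30 nM) with 2 mM pNPP in 50 mM MOPS, pH 6.5, at 30 °C. pNP release was read continuously at 405 nm for 2 min, and the initial rate was taken from the early linear region. Inhibitors were diluted around the estimated IC50. IC50 came from a nonlinear fit of % inhibition vs [I] using a Hill-coefficient equation.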

| IC50 | SMILES |
| --- | --- |
| > 100 µM | O=C(O)c1cc(O)cc(O)c1 [3,5-DIHYDROXYBENZOIC ACID] |
| > 100 µM | O=C(O)c1cccc(O)c1 [3-HYDROXYBENZOIC ACID] |
| > 100 µM | O=C(O)c1cc(O)ccc1O [GENTISIC ACID] |
